Assay results: the M2OR odorant receptor database

Legend:
Details in all cases: stereoisomer not certain
OR10G2 (Homo sapiens) = OR10G2 (Homo sapiens) (UniProt Q8NGC3)
How it was run: (§1)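 Whether a receptor–molecule pair is responsive (active) rests on the original authors' judgment that its measured signal was statistically different from baseline. Pairs without that judgment are non-responsive (inactive). Sources used varied assay methods, commonly transient luciferase assays in mammalian cell lines.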

OR10G3 (Homo sapiens) = OR10G3 (Homo sapiens) (UniProt Q8NGC4)
How it was run: as §1

OR10G4 (Homo sapiens) = OR10G4 (Homo sapiens) (UniProt Q8NGN3)
How it was run: as §1

OR10G6 (Homo sapiens) = OR10G6 (Homo sapiens) (UniProt Q8NH81)
How it was run: as §1

OR10G7 (Homo sapiens) = OR10G7 (Homo sapiens) (UniProt Q8NGN6)
How it was run: as §1

OR10G8 (Homo sapiens) = OR10G8 (Homo sapiens) (UniProt Q8NGN5)
How it was run: as §1

OR10G9 (Homo sapiens) = OR10G9 (Homo sapiens) (UniProt Q8NGN4)
How it was run: as §1

OR10H1 (Homo sapiens) = OR10H1 (Homo sapiens) (UniProt Q9Y4A9)
How it was run: as §1

OR10H2 (Homo sapiens) = target: T1, OR10H2 (Homo sapiens) (UniProt O60403)
T1 sequence (whole entry): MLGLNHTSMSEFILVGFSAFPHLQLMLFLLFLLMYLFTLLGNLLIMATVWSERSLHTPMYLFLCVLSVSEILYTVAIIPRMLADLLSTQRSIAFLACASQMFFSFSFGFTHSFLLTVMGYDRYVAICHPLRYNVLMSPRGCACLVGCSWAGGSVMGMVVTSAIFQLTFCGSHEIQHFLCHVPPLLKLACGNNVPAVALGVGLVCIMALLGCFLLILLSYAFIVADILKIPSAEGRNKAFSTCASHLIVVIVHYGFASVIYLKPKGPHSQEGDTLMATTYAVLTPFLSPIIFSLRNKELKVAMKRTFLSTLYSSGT
How it was run: as §1

OR10D3 (Homo sapiens) = OR10D3 (Homo sapiens) (UniProt Q8NH80)
How it was run: as §1

Measured: odorant receptor agonist call;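 note: active if original authors judged signal statistically different from baseline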

Sequence of OR10H1 (Homo sapiens) (Q9Y4A9 whole entry): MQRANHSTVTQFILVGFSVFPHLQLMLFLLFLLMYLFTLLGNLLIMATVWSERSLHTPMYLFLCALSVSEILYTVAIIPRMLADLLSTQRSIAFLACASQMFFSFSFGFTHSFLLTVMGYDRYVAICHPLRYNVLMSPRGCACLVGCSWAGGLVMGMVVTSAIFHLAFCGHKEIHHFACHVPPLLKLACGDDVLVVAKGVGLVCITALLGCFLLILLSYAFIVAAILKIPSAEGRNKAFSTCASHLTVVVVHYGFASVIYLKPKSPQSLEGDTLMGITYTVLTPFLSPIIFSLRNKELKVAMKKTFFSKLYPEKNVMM
Sequence of OR10G4 (Homo sapiens) (Q8NGN3 whole entry): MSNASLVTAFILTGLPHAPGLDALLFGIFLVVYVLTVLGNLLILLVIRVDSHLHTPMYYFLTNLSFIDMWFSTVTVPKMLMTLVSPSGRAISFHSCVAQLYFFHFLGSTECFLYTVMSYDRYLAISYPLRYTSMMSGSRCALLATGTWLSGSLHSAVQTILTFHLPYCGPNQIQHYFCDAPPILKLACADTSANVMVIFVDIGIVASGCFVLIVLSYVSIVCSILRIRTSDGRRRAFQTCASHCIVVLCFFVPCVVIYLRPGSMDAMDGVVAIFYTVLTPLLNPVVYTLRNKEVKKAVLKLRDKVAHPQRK
Sequence of OR10G6 (Homo sapiens) (Q8NH81 whole entry): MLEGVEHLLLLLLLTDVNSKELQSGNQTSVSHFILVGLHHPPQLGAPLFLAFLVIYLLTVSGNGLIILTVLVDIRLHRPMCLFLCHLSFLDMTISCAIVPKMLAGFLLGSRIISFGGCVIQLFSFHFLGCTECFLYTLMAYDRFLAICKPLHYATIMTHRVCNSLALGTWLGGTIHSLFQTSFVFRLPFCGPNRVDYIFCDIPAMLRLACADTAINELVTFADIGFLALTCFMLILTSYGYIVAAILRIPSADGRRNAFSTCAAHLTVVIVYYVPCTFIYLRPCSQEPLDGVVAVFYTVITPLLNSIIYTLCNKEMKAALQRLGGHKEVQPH
Sequence of OR10G9 (Homo sapiens) (Q8NGN4 whole entry): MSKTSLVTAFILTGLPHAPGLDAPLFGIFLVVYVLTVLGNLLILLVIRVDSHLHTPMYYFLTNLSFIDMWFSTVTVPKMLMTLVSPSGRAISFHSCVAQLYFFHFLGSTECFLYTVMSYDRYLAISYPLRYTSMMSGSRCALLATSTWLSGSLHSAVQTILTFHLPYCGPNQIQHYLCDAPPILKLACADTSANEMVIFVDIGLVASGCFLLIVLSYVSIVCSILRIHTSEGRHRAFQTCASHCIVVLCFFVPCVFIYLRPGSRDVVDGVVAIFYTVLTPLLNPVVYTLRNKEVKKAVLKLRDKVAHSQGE
Sequence of OR10G7 (Homo sapiens) (Q8NGN6 whole entry): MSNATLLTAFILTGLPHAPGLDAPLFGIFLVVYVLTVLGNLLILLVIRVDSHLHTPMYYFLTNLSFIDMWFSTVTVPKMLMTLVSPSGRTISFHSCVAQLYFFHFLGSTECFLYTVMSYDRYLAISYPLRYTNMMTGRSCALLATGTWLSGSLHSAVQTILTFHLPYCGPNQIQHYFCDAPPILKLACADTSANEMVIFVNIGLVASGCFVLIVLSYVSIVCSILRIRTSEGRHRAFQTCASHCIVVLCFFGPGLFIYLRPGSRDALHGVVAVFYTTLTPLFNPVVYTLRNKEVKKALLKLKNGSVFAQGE
Sequence of OR10G2 (Homo sapiens) (Q8NGC3 whole entry): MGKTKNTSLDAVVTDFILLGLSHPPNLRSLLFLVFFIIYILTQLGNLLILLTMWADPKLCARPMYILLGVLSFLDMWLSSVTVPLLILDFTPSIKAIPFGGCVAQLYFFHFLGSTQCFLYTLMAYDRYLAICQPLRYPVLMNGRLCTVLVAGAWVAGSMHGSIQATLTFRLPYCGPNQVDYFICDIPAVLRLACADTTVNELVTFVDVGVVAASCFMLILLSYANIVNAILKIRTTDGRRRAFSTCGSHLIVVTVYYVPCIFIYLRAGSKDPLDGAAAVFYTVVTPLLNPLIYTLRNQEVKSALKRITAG
Sequence of OR10G3 (Homo sapiens) (Q8NGC4 whole entry): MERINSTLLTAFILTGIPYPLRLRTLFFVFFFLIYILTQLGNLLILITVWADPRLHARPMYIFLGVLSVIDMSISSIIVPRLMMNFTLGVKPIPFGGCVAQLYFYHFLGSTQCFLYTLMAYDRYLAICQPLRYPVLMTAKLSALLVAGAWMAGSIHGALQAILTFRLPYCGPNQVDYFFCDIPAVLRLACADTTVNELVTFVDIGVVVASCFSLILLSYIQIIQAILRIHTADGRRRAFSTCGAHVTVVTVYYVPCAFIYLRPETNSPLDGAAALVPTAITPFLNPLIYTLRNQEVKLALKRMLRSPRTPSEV
Sequence of OR10G8 (Homo sapiens) (Q8NGN5 whole entry): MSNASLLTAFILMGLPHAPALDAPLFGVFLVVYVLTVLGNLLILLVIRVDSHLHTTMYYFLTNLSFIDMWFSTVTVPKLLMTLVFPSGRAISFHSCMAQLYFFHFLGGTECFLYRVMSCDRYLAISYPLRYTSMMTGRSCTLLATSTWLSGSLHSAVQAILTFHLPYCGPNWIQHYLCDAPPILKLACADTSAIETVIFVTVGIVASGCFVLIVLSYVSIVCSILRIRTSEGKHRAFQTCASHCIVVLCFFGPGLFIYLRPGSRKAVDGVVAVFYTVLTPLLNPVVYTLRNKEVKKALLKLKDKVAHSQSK
Sequence of OR10D3 (Homo sapiens) (Q8NH80 whole entry): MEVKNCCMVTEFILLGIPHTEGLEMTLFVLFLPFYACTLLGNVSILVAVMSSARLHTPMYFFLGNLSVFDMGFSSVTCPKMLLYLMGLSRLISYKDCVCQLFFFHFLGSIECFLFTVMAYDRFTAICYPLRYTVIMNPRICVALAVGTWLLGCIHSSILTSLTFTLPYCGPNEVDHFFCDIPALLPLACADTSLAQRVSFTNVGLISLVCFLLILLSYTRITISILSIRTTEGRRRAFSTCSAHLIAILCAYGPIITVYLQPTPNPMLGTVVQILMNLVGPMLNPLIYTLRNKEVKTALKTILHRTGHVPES

Cc1c([N+](=O)[O-])c(C)c([N+](=O)[O-])c(C(C)(C)C)c1[N+](=O)[O-]
not listed: OR10D3 (Homo sapiens)
inactive: all other assays above

C=CCOC(=O)Cc1ccccc1
inactive: all assays above

O=CC=Cc1ccccc1
active: OR10H2 (Homo sapiens)
